The test system of one data set is C. albicans DAY185. The data set is described as follows: C. albicans growth inhibition / cell viability. The settings on record: for MIC: Candida albicans, DAY185, 48 h, read-out: MIC of growth inhibition. It is filed as cell-based, Candida albicans.
Data set [1] in a line: Stability in organic solvents. It is filed as physicochemical. The conditions noted are these: MeOH and varying H2O-MeOH mixtures, CHCl3, CH2Cl2, EtOAc.
Data set [2] concerns C. albicans DAY185 hyphae formation. The data set is described as follows: Hyphae formation assay. It is filed as cell-based, Candida albicans. The conditions noted are these: for network of hyphal growth versus vehicle control: 50 μM, 6 h incubation, Figure 3; for germ tube and hyphae formation by 6 h: 6 h post inoculation; for germ tube and hyphae formation by 6 h / hyphae at 24 h: versus vehicle-treated cells; for hyphae at 24 h: 24 h post inoculation; for C. albicans hyphae formation / hyphal morphogenesis: phase contrast microscopy. Summed up:
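DAY185 grown overnight in BHI at 37 °C, pelleted, washed and resuspended in PBS pH 7.4. Seeded at 1×10^6 cells/well for 1 h at 37 °C, then washed twice with PBS to remove non-adherent cells. RPMI 1640 with 2% glucose plus test compound (50 μM), farnesol (50 μM) or DMSO vehicle (1% by vol.) added. Incubated at 37 °C; phase-contrast microscopy (×200) at 2.5, 6 and 24 h.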

The subject of a further data set is MIA PaCa-2 cells. Description: Mammalian cell cytotoxicity assay. It is filed as cell-based, human. The settings on record: MIA PaCa-2 cell line, 24 h, MTT.
Data set [3] concerns C. albicans DAY185 biofilm formation. Description: Biofilm time of addition assay. It is filed as cell-based, Candida albicans. The conditions noted are these: conclusion from the time-of-addition study.
The conditions of data set [4]: several organic solvents; cited from earlier work.

Entries after “also recorded” stand apart in the source; their conditions may differ.

Broadly, the MIC is the lowest concentration found to suppress growth. As for `CC1(C)C=Cc2c(ccc3c2[N+]([O-])=C2C(C)(C)[C@@H]4C[C@]56CCCN5C(=O)[C@]4(NC6=O)[C@H]4N5C(=O)[C@@]67CCCN6C(=O)[C@@]56[C@H](c5c([nH]c8c9c(ccc58)OC(C)(C)C=C9)C(C)(C)[C@@H]6C7)[C@]234)O1` [Compound 1, waikialoid A], the MIC with C. albicans DAY185 was more than 200 µM. The stability in solvents result in data set [1] is recorded as “very stable for days”. Moreover, in data set [2], the “network of hyphal growth versus vehicle control” value was “significantly reduced or absent from nearly all cells”; the “germ tube and hyphae formation by 6 h” value is on record as “did not form germ tubes or hyphae by 6 h”; the “hyphae at 24 h” value is reported as “severely truncated hyphae”; the “C. albicans hyphae formation / hyphal morphogenesis” value is reported as “inhibited C. albicans hyphal morphogenesis; also recorded: inhibited C. albicans hyphae formation in a dose dependent manner”. The “not toxic to mammalian (human) cells at concentrations up to” value in the data set with MIA PaCa-2 cells is more than 200 µM. For the same compound, the “effect on preformed biofilms” value in data set [3] is recorded as “ineffective at disrupting preformed biofilms; also recorded: likely not effective at inhibiting or disrupting preformed biofilms”.
As for `CC1(C)C=Cc2c(ccc3c2NC(=O)[C@@]32C[C@@]34NC(=O)[C@]5(CCCN5C3=O)C[C@H]4C2(C)C)O1` [Compound 2, notoamide B], the minimum inhibitory concentration (MIC) in the data set on C. albicans DAY185 was more than 200 µM.
As for `CC1(C)C=Cc2c(ccc3c2NC(=O)[C@@]32[C@H](O)[C@@]34NC(=O)[C@]5(CCCN5C3=O)C[C@H]4C2(C)C)O1` [Compound 3, sclerotiamide], the MIC in the data set with C. albicans DAY185 was more than 200 µM.
On the same count and under the same terms, the same measure for `CC1(C)C=Cc2c(ccc3c4c([nH]c23)C(C)(C)[C@@H]2C[C@]35CCCN3C(=O)[C@]2(NC5=O)[C@H]4O)O1` [Compound 5, notoamide R]: more than 200 µM; for `CC1(C)C=Cc2c(ccc3c4c([nH]c23)C(C)(C)[C@@H]2C[C@]35CCCN3C(=O)[C@@]2(C4)NC5=O)O1` [Compound 6, stephacidin A]: more than 200 µM; for `CC1(C)C=Cc2c(ccc3c2[N+]([O-])=C2C3=C[C@@]34NC(=O)[C@]5(CCCN5C3=O)C[C@H]4C2(C)C)O1` [Compound 7, CJ-17665]: more than 200 µM.
Same read-out and setting: to `CC1(C)C=Cc2c(ccc3c2[N+]([O-])=C2C(C)(C)[C@@H]4C[C@]56CCCN5C(=O)[C@]4(NC6=O)[C@H]4N5C(=O)[C@@]67CCCN6C(=O)[C@@]56[C@@H]([C@]234)[C@]2(O)C(=[N+]([O-])c3c2ccc2c3C=CC(C)(C)O2)C(C)(C)[C@@H]6C7)O1` [Compound 14, waikialoid B] belongs more than 200 µM.
Turning to `C/C=C/C=C/C=C/[C@H]1C[C@@H](O)CC(=O)[C@@H]1C` [Compound 15, waikialide A], the MIC with C. albicans DAY185 is more than 200 µM. Besides, in data set [2], the “network of hyphal growth versus vehicle control” value is “significantly reduced or absent from nearly all cells”; the “germ tube and hyphae formation by 6 h” value is given as “did not form germ tubes or hyphae by 6 h”; the “hyphae at 24 h” value is given as “severely truncated hyphae”; the “C. albicans hyphae formation / hyphal morphogenesis” value is listed as “inhibited C. albicans hyphae formation in a dose dependent manner”.
As to `C/C=C/C=C/C=C/[C@H]1C[C@@H](O)C[C@@H](O)[C@@H]1C` [Compound 16, waikialide B], in the data set on C. albicans DAY185, the minimum inhibitory concentration (MIC) is more than 200 µM.
`CC1(C)C=Cc2c(ccc3c2[N+]([O-])=C2C(C)(C)[C@@H]4CC56CCCN5C(=O)[C@]4(NC6=O)[C@H]4N5C(=O)[C@@]67CCCN6C(=O)[C@@]56[C@H](c5c(n(O)c8c9c(ccc58)OC(C)(C)C=C9)C(C)(C)[C@@H]6C7)[C@]234)O1` [Compound 17, stephacidin B]: the “stability in organic solvents” value in data set [4] was “degrade in several organic solvents”.
With `CC(C)=CCC/C(C)=C/CC/C(C)=C/CO` [farnesol, reference compound], in the data set with C. albicans DAY185, the MIC is more than 200 µM. The “effect on C. albicans cell survival” value with C. albicans DAY185 (positive control) is reported as “did not impede cell survival”. The “network of hyphal growth versus vehicle control” value in data set [2] is listed as “significantly reduced or absent from nearly all cells”.

Values taken from paper PMC3338887 (Journal of Natural Products, 2012).
